Experiment [1] deals with CCRF-CEM. In words: Antiproliferative activity against human CCRF-CEM cells after 48 hrs by MTT assay. The experiment is classed as functional, cell-based. Summed up: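 CCRF-CEM cells in RPMI 1640 with 10% FBS, penicillin/streptomycin, 37 °C, 5% CO2, seeded at 2 × 10⁵ cells/mL. Compounds added at various concentrations, each in quintuplicate, for 48 h. Growth read by MTT. IC50 taken as the concentration giving 50% growth inhibition.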
On the technique in general: Formazan colour is commonly taken as a measure of viable cells.

Experiment [2] relates to CCRF-CEM. As to the kind of experiment: Induction of late stage apoptosis in human CCRF-CEM cells at 2.5 uM after 48 hrs by annexin V-FITC/propidium iodide staining relative to control. Format: functional. Summed up:
(§1)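 CCRF-CEM cells treated with compound at 1.0, 2.5 or 5 μM for 48 h, alongside untreated controls. Stained with annexin V-FITC/PI kit and analysed by flow cytometry, 488 nm laser. Early apoptosis counted as annexin V+/PI−; late apoptosis or necrosis as double positive.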

Experiment [3] deals with CCRF-CEM. As to the kind of experiment: Induction of early stage apoptosis in human CCRF-CEM cells at 1 uM after 48 hrs by annexin V-FITC/propidium iodide staining relative to control. The experiment is classed as functional. Summed up:
as §1

In experiment [4] the test system is CCRF-CEM. In words: Induction of late stage apoptosis in human CCRF-CEM cells at 5 uM after 48 hrs by annexin V-FITC/propidium iodide staining relative to control. The experiment is classed as functional. Summed up: as §1
The next experiment concerns K562. As to the kind of experiment: Antiproliferative activity against human K-562 cells by MTT assay. Format: functional, cell-based. Summed up: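 K562 cells seeded at 2 × 10⁵ cells/mL. Compound added at various concentrations in quintuplicate, then incubated. Viability read by MTT. IC50 is the concentration inhibiting growth by 50%.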
Experiment [5] deals with CCRF-CEM. In words: Induction of early stage apoptosis in human CCRF-CEM cells at 2.5 uM after 48 hrs by annexin V-FITC/propidium iodide staining relative to control. Format: functional. The procedure, abridged:
as §1

The test system of another experiment is HL-60. As to the kind of experiment: Antiproliferative activity against human HL-60 cells by MTT assay. Format: functional, cell-based. Summed up: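 HL60 cells in RPMI 1640 with 10% FBS, penicillin/streptomycin, 37 °C, 5% CO2, seeded at 2 × 10⁵ cells/mL. Compound added at various concentrations in quintuplicate, then incubated. Viability read by MTT. IC50 is the concentration giving 50% growth inhibition.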

For experiment [6], the system named is CCRF-CEM. In words: Induction of early stage apoptosis in human CCRF-CEM cells at 5 uM after 48 hrs by annexin V-FITC/propidium iodide staining relative to control. Format: functional. Summed up: as §1
The test system of experiment [7] is CCRF-CEM. As to the kind of experiment: Induction of apoptosis in human CCRF-CEM cells assessed as accumulation at sub-G0 phase after 24 hrs by flow cytometry. The experiment is classed as functional, cell-based. The procedure, abridged: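 CCRF-CEM cells exposed to compound at 0.5, 1.0 or 2.5 μM for 24 h at 37 °C, alongside untreated controls. Cells washed twice in PBS, fixed in ice-cold 70% ethanol at 4 °C for 1–2 h, then stained with propidium iodide. Sub-diploid (sub-G0) DNA peak measured by flow cytometry, 488 nm argon laser.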
A general note: Flow cytometry measures light scatter and fluorescence of single cells or particles in a stream.

Experiment [8] concerns CCRF-CEM. In words: Induction of late stage apoptosis in human CCRF-CEM cells at 1 uM after 48 hrs by annexin V-FITC/propidium iodide staining relative to control. The experiment is classed as functional. The procedure, abridged: as §1

A value given as a limit tells only on which side of the number the result lay.

In ChEMBL document CHEMBL1158185, “Synthesis and potent antileukemic activities of 10-benzyl-9(10H)-acridinones” (Bioorg Med Chem, 2008) one finds IC50 and Activity data, which are given here for 14 compounds.

In general, IC50 refers to the concentration at which inhibition is half-maximal.

With `O=c1c2ccccc2n(Cc2cccc(C(F)(F)F)c2)c2ccccc12`, in the experiment on CCRF-CEM [1], the half-inhibitory concentration (IC50) stood at 36 µM.

As to `CCCCOc1cc(Cn2c3ccccc3c(=O)c3ccccc32)cc(OCCCC)c1`, the half-inhibitory concentration (IC50) with CCRF-CEM [1] was more than 100 µM. Still for that read-out and setting: next, `Cc1cccc(Cn2c3ccccc3c(=O)c3ccccc32)c1`: 8.8 µM; `CCOc1cc(Cn2c3ccccc3c(=O)c3ccccc32)cc(OCC)c1`: 6.7 µM. As to `COc1cc(Cn2c3ccccc3c(=O)c3ccccc32)cc(OC)c1`, the Activity in the experiment with CCRF-CEM [2] was 33.6%; with CCRF-CEM [3], 9.5%; with CCRF-CEM [4], 41.6%; with CCRF-CEM [5] it was 27.4%; in the experiment on CCRF-CEM [6] it was 21.7%; with CCRF-CEM [7] it was “Dose-dependent effect”. In the experiment on CCRF-CEM [8], this compound showed an Activity of 10%. The IC50 was 11.4 µM in the experiment with K562, 0.6 µM with HL-60 and 0.7 µM in the experiment with CCRF-CEM [1].

`COc1cccc(Cn2c3ccccc3c(=O)c3ccccc32)c1` registered an IC50 in the experiment with CCRF-CEM [1] of more than 100 µM. In the experiment with CCRF-CEM [1], `O=c1c2ccccc2[nH]c2ccccc12` [ACRIDONE] yielded an IC50 of more than 100 µM. Still for that read-out and setting: the figure for `O=c1c2ccccc2n(Cc2ccccc2)c2ccccc12` is 52 µM; for `O=c1c2ccccc2n(Cc2cccc(F)c2)c2ccccc12` it is 62 µM. The same measure, in the same setting: next, `COc1ccc(Cn2c3ccccc3c(=O)c3ccccc32)cc1`: more than 100 µM; `O=c1c2ccccc2n(Cc2cc(OCc3ccccc3)cc(OCc3ccccc3)c2)c2ccccc12`: more than 100 µM; `COc1cc(Cn2c3ccccc3c(=O)c3ccccc32)cc(OC)c1OC`: 1.5 µM. The same measure, in the same setting: next, `CCCOc1cc(Cn2c3ccccc3c(=O)c3ccccc32)cc(OCCC)c1`: 39.1 µM; `COc1cc(CN2CCC(=O)CC2)cc(OC)c1OC`: more than 100 µM.
